Compounds with a hit are over-represented: about 2% of the library has one in this group of screens.
CaV13 FRET inh – Primary screen for inhibitors of IQ motif and Ca2+-dependent inactivation inhibitor domain binding in CACNA1D, Förster resonance energy transfer in living cells, …; inhibition, % at 12.3 µM; 340,000 compounds, 0.098% hits; HEK cells, CFP/YFP FRET ICDI-IQ, plate reader, 10 min; percent FRET-ratio fall versus neutral wells;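 active = mean replicate inhibition of at least 30% and at least 1% of replicates passing that level; inconclusive = only one of the two criteria is met; inactive = neither criterion is met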
TROY signal inh – inhibitors of TROY-driven NF-kB signaling, primary screen, Q293 LMP1-TROYcd cells, NF-kB luciferase, uHTS; Q293 LMP1-TROYcd NF-kB luciferase reporter, 4 h; inhibition, % at 10 µM; 360,000 compounds, 0.98% hits; AID 1347056, 2019;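 active = compounds whose plate-normalised and pattern-corrected inhibition of the luciferase reporter signal at the single screening dose is 50% or more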
LGR2 inh – inhibitors of bursicon-induced LGR2 CRE-luciferase signal, primary screen, cell-based, HEK293, CRE-luciferase reporter, bursicon stimulation; Drosophila bursicon receptor LGR2 (rickets); bursicon-stimulated, 4 h; 380,000 compounds, 0.35% hits; inhibition, % at 9.99 µM;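 active = drop in luminescence signal, shown as inhibition above about 50% in the replicate tests, limit read from the data, passing the limit was not always enough; inconclusive = probably only some replicates passing the limit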;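 note: agonist challenge used bursicon conditioned medium at about half maximal strength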
Xi reactivation – activators of inactive X chromosome reactivation, primary screen, imaging, XiGFP fibroblasts, GFP high-content imaging, set 2; XiGFP mouse fibroblasts, % GFP-positive cells imaging, 3 d; cells co-treated with 5-aza-dC sensitizer; scaled so ellipticine positive control = 100%; activation, % at 7.58 µM; 360,000 compounds, 0.055% hits;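 active = mean normalized replicate activation at least 10% and every replicate at or above 10%; inconclusive = only one of the two criteria met; inactive = mean below 10% and not all replicates reach 10%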
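Schedule: 3 d treatment, 15 min room-temperature fixation; system: 68-5-11 XiGFP fibroblast line; buffer or medium: DMEM plus 5-aza-dC sensitizer; control set: ellipticine 6 µM positive control; compound: one concentration, pinned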
TWEAK-Fn14 inh – inhibitors of TWEAK-Fn14 signaling, primary screen, luciferase reporter cells, uHTS; TWEAK-stimulated Fn14 reporter cells, luciferase luminescence, 8 h; inhibition, % at 10 µM; 360,000 compounds, 2% hits; AID 1159606, 2016; in the data active = inhibition above about 50%
Large screens that a line does not name were inactive.

COCCCNC(=O)c1c(NC(=O)c2ccco2)n(Cc2ccccc2)c2nc3ccccc3nc12	none (no result: CaV13 FRET inh, TROY signal inh, LGR2 inh, Xi reactivation)
Cc1cc([N+](=O)[O-])c(Cl)cc1NC(=O)C(C)C	none
O=C([C@H]1N[C@H]2c3cccc(=O)n3C[C@H]2[C@@H]1CO)N1CCCCC1	none (no result: CaV13 FRET inh, TROY signal inh, LGR2 inh, TWEAK-Fn14 inh)
CCOC(=O)[C@]12Cc3cc(C)ccc3[C@H]1N(C1CCCCC1)C(=O)c1ccccc12	LGR2 inh 64.4, TWEAK-Fn14 inh 68.6
Nc1ccc(CC(N)c2csc(Nc3ncccn3)n2)cc1 (stereo not drawn)	none
CNC(=O)Oc1ccc(-c2cn3cc(C)ccc3n2)cc1	TWEAK-Fn14 inh 64.5 (no result: LGR2 inh)
COc1ccccc1CN1[C@H](CO)[C@@H](c2ccccc2)C12CN(C(=O)Cc1ccccc1)C2	none (no result: CaV13 FRET inh, TROY signal inh, TWEAK-Fn14 inh)
Nc1c(C(=O)NC2CCCC2)c2nc3ccccc3nc2n1CC1CCCO1 (stereo not drawn)	none (no result: LGR2 inh, Xi reactivation)
CN(C)c1ccc(/C=C/C=C2/C(=O)NC(=O)N(c3ccccc3)C2=O)cc1	TWEAK-Fn14 inh 92.2 (no result: LGR2 inh)
C=Cc1cc(OC)c2c(c1)c(=O)oc1c2cc(OC)c2c(O)ccc(C3OC(C)C(O)C(C)(O)C3O)c21 (stereo not drawn)	TWEAK-Fn14 inh 90.7 (no result: LGR2 inh)
Oc1c(Cl)cc(Cl)cc1CN1CCN(Cc2ccccc2)CC1	none (no result: Xi reactivation)
COC(=O)[C@H]1[C@H](CO)[C@H]2Cn3c(ccc(-c4ccccc4)c3=O)[C@@H]1N2CC1CC1	none (no result: CaV13 FRET inh, TROY signal inh, TWEAK-Fn14 inh)
O=c1[nH]c(=O)n(-c2ccc(Br)cc2)c(O)c1C=NC(CO)(CO)CO	none
CNc1ccc2oc(C[C@H]3O[C@@]4(CC[C@H]3C)O[C@H]([C@H](C)C(=O)c3ccc[nH]3)[C@H](C)C[C@H]4C)nc2c1C(=O)O	TROY signal inh 53.4, TWEAK-Fn14 inh 103.6
CNC(=O)Oc1cccc(-c2cn3cc(Cl)ccc3n2)c1	LGR2 inh 81.9
O=C(c1ccccc1)C(CN1CCCC1)c1ccccc1 (stereo not drawn)	LGR2 inh inconclusive, TWEAK-Fn14 inh 71.2
CN(C)CC#Cc1ccc([C@@H]2[C@H]3CN(C(=O)Cc4ccccn4)CCCCN3[C@H]2CO)cc1	none (no result: CaV13 FRET inh, TROY signal inh, TWEAK-Fn14 inh)
O=C(c1ccc(Cl)cc1)C12CN3CN(CN(C3)C1)C2	TWEAK-Fn14 inh 62.5 (no result: CaV13 FRET inh, TROY signal inh, LGR2 inh, Xi reactivation)
COC(=O)[C@H]1[C@H](CO)[C@H]2Cn3c(ccc(-c4ccccc4)c3=O)[C@@H]1N2CCc1ccccc1	none (no result: CaV13 FRET inh, TROY signal inh, TWEAK-Fn14 inh)
CCOC(=O)[C@]12Cc3cc(Cl)ccc3[C@H]1N(C1CCCCC1)C(=O)c1cc(OC)ccc12	TROY signal inh 63.1, LGR2 inh 100.9, TWEAK-Fn14 inh 101.9
CCN1CCN(CC(c2ccccc2)c2ccccc2)CC1	none
O=C1NC(=O)N(CCc2ccc(F)cc2)C(=O)/C1=C\C=C\c1ccccc1	TWEAK-Fn14 inh 97.8
C[C@@H]1O[C@@H](O[C@H]2C[C@@H](O)[C@]3(CO)[C@@H]4C(CC[C@]3(O)C2)[C@@]2(O)CC[C@H](C3COC(=O)C3)[C@@]2(C)C[C@H]4O)[C@H](O)[C@H](O)[C@H]1O (stereo partly drawn)	LGR2 inh 73.1, TWEAK-Fn14 inh 52.7
C[C@]12CC[C@@H]3c4ccc(O)c(O)c4CC[C@H]3[C@@H]1CC[C@@H]2O	TWEAK-Fn14 inh 54.5
COC(=O)[C@@H]1[C@@H](CO)[C@@H]2Cn3c(ccc(-c4cccnc4)c3=O)[C@H]1N2S(=O)(=O)c1ccccc1C	none (no result: CaV13 FRET inh, TROY signal inh, TWEAK-Fn14 inh)
CN(C)c1ccc(/C=C/[N+](=O)[O-])cc1	none (no result: LGR2 inh)
CC(C)OCCCNC(=O)c1c(N)n(Cc2cccs2)c2nc3ccccc3nc12	none (no result: LGR2 inh, Xi reactivation)
COc1ccc2c(c1OC)CN1CCc3cc4c(cc3[C@H]1C2)OCO4	none (no result: CaV13 FRET inh, LGR2 inh, Xi reactivation)
CCN1/C(=C/C=C/C2=[N+](CC)c3ccccc3C2(C)C)C(C)(C)c2ccccc21	TROY signal inh 66.2, LGR2 inh 54.5, TWEAK-Fn14 inh 81.6
NC(Cc1ccc(Cl)cc1)c1csc(Nc2ncccn2)n1 (stereo not drawn)	LGR2 inh inconclusive, TWEAK-Fn14 inh 57.9
Oc1c(Cl)cccc1Cc1cc(Cl)cc(Cl)c1O	TROY signal inh 66.0, TWEAK-Fn14 inh 65.5
CCOC(=O)[C@]12Cc3c(cc(OC)c(OC)c3OC)[C@H]1N(C1CCCCC1)C(=O)c1ccccc12	LGR2 inh inconclusive

Screens as filed in PubChem BioAssay.
